Measured values collected from several papers.
Compare with care: the assays were run in different laboratories.
Target: Tyrosine-protein kinase receptor TYRO3 (TYRO3, Homo sapiens, UniProt Q06418)
Sequence (Q06418 41-890, as in one of the studies): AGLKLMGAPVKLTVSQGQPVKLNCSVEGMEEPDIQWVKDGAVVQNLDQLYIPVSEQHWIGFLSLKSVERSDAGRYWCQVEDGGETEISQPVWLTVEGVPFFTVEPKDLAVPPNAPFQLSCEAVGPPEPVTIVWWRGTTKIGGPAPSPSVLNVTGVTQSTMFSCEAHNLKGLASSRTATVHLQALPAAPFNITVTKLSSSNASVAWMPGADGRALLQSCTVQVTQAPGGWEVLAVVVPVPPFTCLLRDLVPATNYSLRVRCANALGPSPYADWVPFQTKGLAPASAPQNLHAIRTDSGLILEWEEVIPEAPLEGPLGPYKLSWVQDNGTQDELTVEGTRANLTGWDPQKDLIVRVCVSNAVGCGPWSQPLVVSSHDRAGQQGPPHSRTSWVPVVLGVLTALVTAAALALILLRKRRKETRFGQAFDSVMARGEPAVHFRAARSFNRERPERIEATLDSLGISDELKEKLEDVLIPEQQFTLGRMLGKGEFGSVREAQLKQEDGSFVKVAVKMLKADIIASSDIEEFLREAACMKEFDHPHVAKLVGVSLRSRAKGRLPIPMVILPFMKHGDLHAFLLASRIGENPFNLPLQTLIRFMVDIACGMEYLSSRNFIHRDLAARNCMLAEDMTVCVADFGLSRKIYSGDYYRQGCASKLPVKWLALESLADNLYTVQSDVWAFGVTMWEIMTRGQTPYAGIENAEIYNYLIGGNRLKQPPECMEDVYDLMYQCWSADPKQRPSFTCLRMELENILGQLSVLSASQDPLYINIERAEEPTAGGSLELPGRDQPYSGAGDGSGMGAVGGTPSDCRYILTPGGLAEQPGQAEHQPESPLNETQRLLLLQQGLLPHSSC

Cc1cnc(Nc2ccc(C(=O)N3CCC(N4CCCC4)CC3)cc2)nc1-c1cc2ccccc2s1
remaining binding (binding; competition with immobilised ligand; 1 µM): 58%

CN(c1nccc(-c2cnn3ncccc23)n1)C1CC1
remaining binding (binding; 1 µM): 83%

CCc1ccccc1C(=O)Nc1n[nH]c2c(C)c(F)c(C3C(C#N)=C(C)N(C)C(C)=C3C#N)cc12
remaining binding (cell-free assay; competition with immobilised ligand; 1 µM): 100%

CCN1CCN(Cc2ccc(C(=O)Nc3ccc(C)c(Oc4ccc5c(c4)CC(=O)N5)c3)cc2C(F)(F)F)CC1
remaining binding (binding; competition with immobilised ligand; 1 µM): 100%

COc1cnc(Nc2cccc(S(N)(=O)=O)c2)nc1N1CCN(c2ccccc2)CC1
remaining binding (binding; competition with immobilised ligand; 1 µM): 72%

O=C(Nc1c[nH]nc1C(=O)NC1CCNCC1)c1cc(F)cc(F)c1
remaining binding (binding; competition with immobilised ligand; 1 µM): 100%

Nc1ncc2c(n1)-c1c([nH]c3ccc(C#CC4CC4)cc13)CCCC2
remaining binding (binding; competition with immobilised ligand; 1 µM): 100%

F[C@@H]1CCN(c2nccc(-c3cnn4ncccc34)n2)C1
remaining binding (binding; 1 µM): 89%

COc1ccc2c(c1)O[C@@H](c1ccc(OC)c(OC)c1)C[C@H]2NC(=O)C1(c2ccc3c(c2)OC(F)(F)O3)CC1
remaining binding (cell-free assay; competition with immobilised ligand; 1 µM): 97%

C[C@H]1CCN(c2nccc(-c3cnn4ncccc34)n2)C1
remaining binding (binding; 1 µM): 100%

CNC(=O)[C@@H]1CC[C@@H](n2c(-c3ccc4cnccc4c3)nc3ccc(C(=O)NCc4cccc(C(N)=O)c4)cc32)C1
remaining binding (binding; competition with immobilised ligand; 1 µM): 100%

Nc1c(C(=O)NCc2ccc(C(=O)NCCCC3CCCCC3)cc2)cnn1-c1ccccc1
remaining binding (cell-free assay; competition with immobilised ligand; 0.1 µM): 100%

O=C(NCCCN1CCOCC1)c1ccc(Nc2ncc(Cl)c(-c3ccc(Cl)s3)n2)cc1
remaining binding (binding; competition with immobilised ligand; 1 µM): 94%

Cc1c(NC(=O)c2cc(C(N)=O)nc3cc(F)ccc23)c(C(F)(F)F)nn1Cc1ccc(C#N)cc1
remaining binding (cell-free assay; competition with immobilised ligand; 1 µM): 81%

CN(C)c1nccc(-c2cnn3ncccc23)n1
remaining binding (binding; 1 µM): 75%

C[C@H](c1ccc(F)cc1)N(Cc1cccc(C(=O)O)c1)C(=O)c1cnc2ccccc2c1
remaining binding (cell-free assay; competition with immobilised ligand; 1 µM): 100%

COc1ncc2cc3ccccc3nc2c1C#N
remaining binding (cell-free assay; competition with immobilised ligand; 5 µM): 96%

O=c1nc(-c2ccccn2)sc2ccccc12
remaining binding (cell-free assay; competition with immobilised ligand; 1 µM): 80%

N[C@H]1CCN(c2nccc(-c3cnn4ncccc34)n2)C1
remaining binding (binding; 1 µM): 88%

C=CC(=O)N1CCC(C(=O)NCC(=O)N2CCN(c3nc(-c4cnc(N)nc4C(F)F)nc(N4CCOCC4)n3)CC2)CC1
remaining binding (binding; competition with immobilised ligand; 1 µM): 100%

c1cnn2ncc(-c3ccnc(N4CCC45COC5)n3)c2c1
remaining binding (binding; 1 µM): 73%

O=C(c1ccc(Nc2ncc(Cl)c(-c3ccc(Cl)s3)n2)cc1)N1CCC(N2CCCC2)CC1
remaining binding (binding; competition with immobilised ligand; 1 µM): 57%
